{"source": "ChEMBL document CHEMBL1158347", "about": "“Substituted quinazolines, part 3. Synthesis, in vitro antitumor activity and molecular modeling study of certain 2-thieno-4(3H)-quinazolinone analogs” (2009)", "type_in_all_cases": "functional", "key": {"[1]": {"assay": "Growth inhibition of human CNS cancer cells after 48 hrs", "conditions": "Cancer cell lines", "summary_of_the_method": "(§1)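 NCI in vitro disease-oriented human tumor cell line screen. Compounds passing a one-dose primary assay (MCF-7, NCI-H460, SF-268; pass = growth of any line reduced to 32% or less) were tested on the 60-line panel over a 5-log dose range. Compounds were dissolved in DMSO, with under 1% DMSO in final dilutions, and tested in duplicate at 6×10^4 cells/ml. Cells were incubated at 37 °C in 5% CO2 for 48 h, then diluted 10-fold in saline and counted with a Coulter counter, with counts corrected for dilution. Controls held PBS/DMSO at identical dilutions. GI50 was reported per line and as subpanel/full-panel mean-graph midpoint.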"}, "MCF7": {"system": "MCF7", "assay": "Growth inhibition of human MCF7 cells after 48 hrs", "conditions": "MCF7, 48 h", "summary_of_the_method": "as §1"}, "CCRF-CEM": {"system": "CCRF-CEM", "assay": "Growth inhibition of human CCRF-CEM cells after 48 hrs", "summary_of_the_method": "as §1"}, "K562": {"system": "K562", "assay": "Growth inhibition of human K562 cells after 48 hrs", "conditions": "K562, 48 h", "summary_of_the_method": "as §1"}, "[2]": {"assay": "Growth inhibition of human leukemia cells after 48 hrs", "conditions": "Leukemia cell", "summary_of_the_method": "as §1"}, "[3]": {"assay": "Growth inhibition of human prostate cancer cells after 48 hrs", "conditions": "Cancer cell lines", "summary_of_the_method": "as §1"}, "SK-MEL-2": {"system": "SK-MEL-2", "assay": "Growth inhibition of human SK-MEL-2 cells after 48 hrs", "conditions": "SK-MEL-2, 48 h", "summary_of_the_method": "as §1"}, "SF-539": {"system": "SF-539", "assay": "Growth inhibition of human SF539 cells after 48 hrs", "conditions": "SF-539, 48 h", "summary_of_the_method": "as §1"}, "[4]": {"assay": "Growth inhibition of human ovarian cancer cells after 48 hrs", "conditions": "Cancer cell lines", "summary_of_the_method": "as §1"}, "T47D": {"system": "T47D", "assay": "Growth inhibition of human T47D cells after 48 hrs", "summary_of_the_method": "as §1"}, "RPMI-8226": {"system": "RPMI-8226", "assay": "Growth inhibition of human RPMI8226 cells after 48 hrs", "conditions": "RPMI-8226, 48 h", "summary_of_the_method": "as §1"}, "NSCLC": {"system": "NSCLC", "assay": "Growth inhibition of human NSCLC cells after 48 hrs", "summary_of_the_method": "as §1"}, "[5]": {"assay": "Growth inhibition of human melanoma cells after 48 hrs", "conditions": "Melanoma cell", "summary_of_the_method": "as §1"}, "[6]": {"assay": "Growth inhibition of human Colon cancer cells after 48 hrs", "conditions": "Cancer cell lines", "summary_of_the_method": "as §1"}, "HL-60(TB)": {"system": "HL-60(TB)", "assay": "Growth inhibition of human HL-60(TB) cells after 48 hrs", "conditions": "HL-60, 48 h", "summary_of_the_method": "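NCI 60-cell-line screen over a 5-log dose range. Compounds were dissolved in DMSO, final DMSO under 1%. Duplicate wells were seeded at 6×10^4 cells/ml, with PBS/DMSO vehicle controls at identical dilutions. Cells were incubated 48 h at 37 °C in humidified 5% CO2, diluted 10-fold in saline, and counted by Coulter counter with dilution correction. GI50 read-out.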"}, "[7]": {"assay": "Growth inhibition of human renal cancer cells after 48 hrs", "conditions": "Cancer cell lines", "summary_of_the_method": "as §1"}, "[8]": {"assay": "Growth inhibition of human breast cancer cells after 48 hrs", "conditions": "Cancer cell lines", "summary_of_the_method": "as §1"}, "UACC-257": {"system": "UACC-257", "assay": "Growth inhibition of human UACC257 cells after 48 hrs", "conditions": "UACC-257, 48 h", "summary_of_the_method": "as §1"}, "[9]": {"conditions": "read-out: LC50 (the source's name)"}}, "data": [{"smiles": "O=S(=O)(Nc1nccs1)c1ccc(Nc2nc(-c3cccs3)nc3ccc(I)cc23)cc1", "values": [{"measurement": "GI50", "setting": "[1]", "result": 27.7, "unit": "µM"}, {"measurement": "TGI", "setting": "[1]", "result": 68.3, "unit": "µM"}, {"measurement": "GI50", "setting": "MCF7", "result": 26, "unit": "µM"}, {"measurement": "TGI", "setting": "MCF7", "result": "> 100", "unit": "µM"}, {"measurement": "CC50", "setting": "MCF7; [9]", "result": "> 100", "unit": "µM"}, {"measurement": "GI50", "setting": "CCRF-CEM", "result": 2, "unit": "µM"}, {"measurement": "TGI", "setting": "CCRF-CEM", "result": 4, "unit": "µM"}, {"measurement": "CC50", "setting": "CCRF-CEM; [9]", "result": 9, "unit": "µM"}, {"measurement": "GI50", "setting": "K562", "result": 38, "unit": "µM"}, {"measurement": "LC50 (concentration killing 50% of cells)", "setting": "K562", "result": "> 100", "unit": "µM"}, {"measurement": "TGI", "setting": "K562", "result": "> 100", "unit": "µM"}, {"measurement": "GI50", "setting": "[2]", "result": 21.7, "unit": "µM"}, {"measurement": "TGI", "setting": "[2]", "result": 59.2, "unit": "µM"}, {"measurement": "CC50", "setting": "[2]; [9]", "result": 69.4, "unit": "µM"}, {"measurement": "GI50", "setting": "[3]", "result": 13.9, "unit": "µM"}, {"measurement": "TGI", "setting": "[3]", "result": 35.9, "unit": "µM"}, {"measurement": "CC50", "setting": "[3]; [9]", "result": 73, "unit": "µM"}, {"measurement": "GI50", "setting": "SK-MEL-2", "result": 22, "unit": "µM"}, {"measurement": "LC50", "setting": "SK-MEL-2", "result": "> 100", "unit": "µM"}, {"measurement": "TGI", "setting": "SK-MEL-2", "result": 47, "unit": "µM"}, {"measurement": "GI50", "setting": "SF-539", "result": 32, "unit": "µM"}, {"measurement": "TGI", "setting": "SF-539", "result": 60, "unit": "µM"}, {"measurement": "CC50", "setting": "SF-539; [9]", "result": "> 100", "unit": "µM"}, {"measurement": "GI50", "setting": "[4]", "result": 25.8, "unit": "µM"}, {"measurement": "TGI", "setting": "[4]", "result": 68.9, "unit": "µM"}, {"measurement": "GI50", "setting": "T47D", "result": 15, "unit": "µM"}, {"measurement": "LC50", "setting": "T47D", "result": "> 100", "unit": "µM"}, {"measurement": "TGI", "setting": "T47D", "result": 51, "unit": "µM"}, {"measurement": "GI50", "setting": "RPMI-8226", "result": 1, "unit": "µM"}, {"measurement": "TGI", "setting": "RPMI-8226", "result": 3, "unit": "µM"}, {"measurement": "CC50", "setting": "RPMI-8226; [9]", "result": 8, "unit": "µM"}, {"measurement": "GI50", "setting": "NSCLC", "result": 23.3, "unit": "µM"}, {"measurement": "LC50 (concentration killing 50% of cells)", "setting": "NSCLC", "result": 92.4, "unit": "µM"}, {"measurement": "TGI", "setting": "NSCLC", "result": 65.2, "unit": "µM"}, {"measurement": "GI50", "setting": "[5]", "result": 18.9, "unit": "µM"}, {"measurement": "LC50 (lethal concentration 50%)", "setting": "[5]", "result": 92.1, "unit": "µM"}, {"measurement": "TGI", "setting": "[5]", "result": 45.5, "unit": "µM"}, {"measurement": "GI50", "setting": "[6]", "result": 24.3, "unit": "µM"}, {"measurement": "LC50", "setting": "[6]", "result": 87.3, "unit": "µM"}, {"measurement": "TGI", "setting": "[6]", "result": 61.1, "unit": "µM"}, {"measurement": "GI50", "setting": "HL-60(TB)", "result": 32, "unit": "µM"}, {"measurement": "TGI", "setting": "HL-60(TB)", "result": 80, "unit": "µM"}, {"measurement": "CC50", "setting": "HL-60(TB); [9]", "result": "> 100", "unit": "µM"}, {"measurement": "GI50", "setting": "[7]", "result": 28.3, "unit": "µM"}, {"measurement": "TGI", "setting": "[7]", "result": 79.6, "unit": "µM"}, {"measurement": "GI50", "setting": "[8]", "result": 25.9, "unit": "µM"}, {"measurement": "TGI", "setting": "[8]", "result": 74.9, "unit": "µM"}, {"measurement": "GI50", "setting": "UACC-257", "result": 0.04, "unit": "µM"}, {"measurement": "LC50", "setting": "UACC-257", "result": 95, "unit": "µM"}, {"measurement": "TGI", "setting": "UACC-257", "result": 28, "unit": "µM"}]}]}
